We go through 10 molecules from ChEMBL document CHEMBL1153950, “The synthesis and biological evaluation of some caffeic acid amide derivatives: E-2-cyano-(3-substituted phenyl)acrylamides” (Bioorg Med Chem Lett, 2009).

One experiment concerns KB. Nature of the experiment: Antitumor activity against human KB cells by MTT assay. The class given is functional, cell-based. The gist of the method: (§1)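 Screened in vitro by MTT assay on human gastric carcinoma BGC-823, nasopharyngeal carcinoma KB and hepatoma BEL-7402 cell lines; cis-diamminedichloroplatinum (DDP) served as positive control.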
For orientation: Tetrazolium assays rely on reduction of a dye to a coloured formazan, in cell work by metabolically active cells.

Another experiment deals with BGC-823. Briefly: Antitumor activity against human BGC823 cells by MTT assay. The class given is functional, cell-based. The method, boiled down: as §1
The test system of another experiment is Bel-7402. Briefly: Antitumor activity against human Bel7402 cells by MTT assay. The class given is functional, cell-based. The gist of the method:
as §1

The target of experiment [1] is Acetylcholinesterase (Homo sapiens) (UniProt P22303). Nature of the experiment: Inhibition of acetylcholinesterase at 25 uM.
Sequence of Acetylcholinesterase (Homo sapiens) (P22303 whole entry): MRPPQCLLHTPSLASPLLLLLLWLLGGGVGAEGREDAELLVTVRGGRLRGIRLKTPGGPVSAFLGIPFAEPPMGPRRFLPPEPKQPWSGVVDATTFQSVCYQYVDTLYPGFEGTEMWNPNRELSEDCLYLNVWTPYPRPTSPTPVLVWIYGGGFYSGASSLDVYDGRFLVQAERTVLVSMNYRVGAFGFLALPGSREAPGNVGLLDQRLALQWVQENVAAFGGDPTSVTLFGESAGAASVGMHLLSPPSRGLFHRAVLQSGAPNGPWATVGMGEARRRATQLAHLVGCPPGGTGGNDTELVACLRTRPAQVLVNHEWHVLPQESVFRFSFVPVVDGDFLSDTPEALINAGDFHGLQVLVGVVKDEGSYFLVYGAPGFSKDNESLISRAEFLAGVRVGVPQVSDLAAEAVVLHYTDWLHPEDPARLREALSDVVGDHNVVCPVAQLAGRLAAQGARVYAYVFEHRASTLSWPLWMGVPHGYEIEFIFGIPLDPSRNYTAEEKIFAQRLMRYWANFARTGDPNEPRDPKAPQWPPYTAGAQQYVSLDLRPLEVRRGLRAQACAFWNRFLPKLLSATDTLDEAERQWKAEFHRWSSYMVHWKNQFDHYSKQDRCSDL

Values after ≈ are worked out from the molar mass of the structure shown. Bounds are passed on as bounds.

By IC50 is commonly meant the concentration that inhibits the measured activity by half. Low readings indicate greater potency in that assay, high ones weaker potency in that assay. As a reminder, the inhibition is the drop in the measured response relative to a control, in per cent. With `COc1cc(/C=C(\C#N)C(=O)Nc2cccc(Cl)c2)cc([N+](=O)[O-])c1O`, the IC50 in the experiment on KB came out at 56.6 µg/mL (≈ 151 µM); with BGC-823, 26.1 µg/mL (≈ 69.8 µM); in the experiment with Bel-7402 it was 21.1 µg/mL (≈ 56.5 µM). The molecule further returned an inhibition in experiment [1] of 1.64%.
Turning to `COc1c(O)ccc(/C=C(\C#N)C(=O)Nc2cccc(Cl)c2)c1[N+](=O)[O-]`, the IC50 is above 100 µg/mL in the experiment with KB, above 100 µg/mL in the experiment on BGC-823 and 65.3 µg/mL (≈ 175 µM) in the experiment on Bel-7402. In experiment [1], this molecule had an inhibition of 2.19%.
With `N#C/C(=C\c1cc(O)c(O)c([N+](=O)[O-])c1)C(=O)Nc1ccccc1Cl`, the values for the IC50 in the experiment with KB, in the experiment on BGC-823 and with Bel-7402 were 37.4 µg/mL (≈ 104 µM), 10.5 µg/mL (≈ 29.2 µM) and 24 µg/mL (≈ 66.7 µM), respectively. In experiment [1], this molecule displayed an inhibition of 0.95%.
Regarding `N#C/C(=C\c1cc(O)c(O)c([N+](=O)[O-])c1)C(=O)N(c1ccccc1)c1ccccc1`, the IC50 in the experiment on KB was 104 µg/mL (≈ 259 µM); in the experiment on BGC-823, above 100 µg/mL; in the experiment on Bel-7402, 56.2 µg/mL (≈ 140 µM). Moreover, the inhibition in experiment [1] amounted to 7.38%.
In turn, `Cc1cccc(NC(=O)/C(C#N)=C/c2cc(O)c(O)c([N+](=O)[O-])c2)c1` displayed a half-maximal inhibitory concentration (IC50) in the experiment on BGC-823 of 5.6 µg/mL (≈ 16.5 µM). Besides, in experiment [1], the inhibition turned out to be 2.73%.
In the case of `N#C/C(=C\c1cc(O)c(O)c([N+](=O)[O-])c1)C(=O)N1CCCCC1`, the IC50 with KB, in the experiment with BGC-823 and with Bel-7402 was above 100 µg/mL in each case. For the same molecule, the inhibition in experiment [1] is 0.27%.
In the case of `COc1ccc(NC(=O)/C(C#N)=C/c2cc(O)c(O)c([N+](=O)[O-])c2)cc1`, the IC50 in the experiment with KB is 29.2 µg/mL (≈ 82.2 µM); in the experiment on BGC-823, 45.4 µg/mL (≈ 128 µM); in the experiment on Bel-7402, above 100 µg/mL. For the same molecule, the inhibition in experiment [1] is 4.64%.
As to `N#C/C(=C\c1cc(O)c(O)c([N+](=O)[O-])c1)C(N)=O`, the IC50 in the experiment with KB, in the experiment with BGC-823 and in the experiment with Bel-7402 was above 100 µg/mL throughout. The molecule further yielded an inhibition in experiment [1] of 1.09%.
For the molecule `N#C/C(=C\c1cc(O)c(O)c([N+](=O)[O-])c1)C(=O)Nc1cccc(Cl)c1`, the figures for the IC50 with KB, in the experiment with BGC-823 and in the experiment with Bel-7402 were 72.7 µg/mL (≈ 202 µM), above 100 µg/mL and 40.1 µg/mL (≈ 111 µM), respectively. Besides, the inhibition in experiment [1] was 4.37%.
Turning to `N#C/C(=C\c1cc(O)c(O)c([N+](=O)[O-])c1)C(=O)N1CCOCC1`, the IC50 in the experiment with KB, in the experiment on BGC-823 and in the experiment on Bel-7402 was above 100 µg/mL throughout. In experiment [1], this molecule had an inhibition of 3%.
